PP5 inh: inhibitors of human protein phosphatase 5 (PP5); P53041; purified PP5c, OMFP substrate fluorescence; inhibition, % at 6.7 µM; hit rate 0.18% among 320,000; AID 1987;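 active = inhibition above the campaign's mean inhibition across all tested compounds plus 3 SD, cut at about 9.5% in these data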;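 note: 0% = DMSO only and 100% = 100 µM cantharidin control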
Apaf-1 inh: human Apaf-1 inhibition; O14727; reconstituted apoptosome caspase-3 activity, DEVD-Rh110 fluorescence; inhibition, % at 20 µM; hit rate 0.71% among 330,000; active = inhibition of at least 40% at 20 µM;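 note: plate controls were DMSO wells for no effect and DEVD-CHO caspase inhibitor wells for full effect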
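Material: biochemical Apaf-1 apoptosome reconstitution. Medium: Hepes buffer, pH 7.5. Also added: cytochrome c activation, bis-DEVD rhodamine 110 substrate. Timing: 30 min compound preincubation, 50 min activation, room temperature. Measured by: rhodamine 110 fluorescence at Ex 480/Em 540 nm.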
UCH37 inh: inhibitors of human deubiquitinating enzyme UCH37 | inhibition, % (no concentration beside the values) | hit rate 0.33% among 330,000 | purified proteasome/UCH37, Ub-AMC cleavage fluorescence | Q9Y5K5 | AID 588478;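 active = mean inhibition over replicate wells above about 20%, limit read from the data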;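 note: 0% = compound-free wells with enzyme and 100% = wells lacking proteasome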
Target sequence (Q9Y5K5 whole entry, looked up): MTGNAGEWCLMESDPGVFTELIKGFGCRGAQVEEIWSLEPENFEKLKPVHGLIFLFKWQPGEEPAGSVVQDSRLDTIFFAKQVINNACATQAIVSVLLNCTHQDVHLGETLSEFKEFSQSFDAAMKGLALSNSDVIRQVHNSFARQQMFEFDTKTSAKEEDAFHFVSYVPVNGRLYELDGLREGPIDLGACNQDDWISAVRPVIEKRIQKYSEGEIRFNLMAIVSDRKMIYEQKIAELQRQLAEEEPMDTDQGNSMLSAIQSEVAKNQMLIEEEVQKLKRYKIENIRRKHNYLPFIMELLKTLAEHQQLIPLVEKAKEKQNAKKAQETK
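Schedule: 30 min plus 25 min, room temperature / Material: human UCH37 within purified proteasomes / Technique: AMC fluorescence intensity at 355/460 nm / Buffer or medium: pH 7.4 Tris-HCl (50 mM) with ovalbumin, ATP-MgCl2, DTT / Controls: wells without proteasome as full block, compound-free enzyme plus substrate as uninhibited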
GSTO1 counter: GSTO1 inhibition, counter-screen for RBBP9 inhibitors; inhibition, % at 5.96 µM; AID 1974; hit rate 1.1% among 300,000; recombinant GSTO1, activity-based probe fluorescence polarization; P78417;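 active = inhibition above the campaign mean inhibition plus 3 SD, cut at about 35% in these data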;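 note: 0% = GSTO1-1 with DMSO and 100% = wells lacking GSTO1-1 enzyme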
Target sequence (P78417 whole entry, looked up): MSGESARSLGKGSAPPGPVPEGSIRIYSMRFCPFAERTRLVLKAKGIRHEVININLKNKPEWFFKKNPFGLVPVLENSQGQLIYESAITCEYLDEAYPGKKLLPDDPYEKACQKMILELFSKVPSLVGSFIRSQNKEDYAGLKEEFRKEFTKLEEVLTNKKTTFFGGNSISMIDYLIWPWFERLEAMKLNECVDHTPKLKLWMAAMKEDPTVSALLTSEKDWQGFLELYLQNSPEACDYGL
Fh CTSL1 inh: cathepsin L1 inhibition, PFM18AAP counter-screen. AID 1906. inhibition, % at 5.96 µM. hit rate 0.49% among 300,000. recombinant F. hepatica cathepsin L1, Z-Leu-Arg-MCA fluorescence;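 active = inhibition above the mean of all tested compounds plus 3 SD, set per screening campaign, cut at about 17% in these data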;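 note: 0% = plate median of test compound wells and 100% = 1 µM Z-Phe-Ala-diazomethylketone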
PAD4 FP inh: blocks human protein arginine deiminase 4; Q9UM07; hit rate 0.41% among 330,000; inhibition, % at 6.36 µM; recombinant PAD4, RCA probe fluorescence polarization;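 active = percent inhibition above a cutoff equal to the mean of all tested compounds plus 3 SD, cut at about 15% in these data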;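 note: 0% = PAD4 with RCA probe and DMSO and 100% = probe without PAD4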
* marks the source's active call; other numbers are inactive results; . = no result shown. A selection: hits, their analogues and other compounds. The true share with any hit is near 2%.

SMILES	PP5 inh	Apaf-1 inh	UCH37 inh	GSTO1 counter	Fh CTSL1 inh	PAD4 FP inh
CC(=NNC(=O)c1ccccc1-n1cccc1)C1CC1	.	.	4.8	.	.	.
O=C(Oc1ccc(-c2cnc3ccccc3n2)cc1)c1cccc([N+](=O)[O-])c1	2.5	1.0	-0.6	2.0	-2.3	13.0
O=C(NCc1ccco1)c1cc2ccccc2o1	0.5	-2.8	-0.8	4.6	0.5	0.9
COc1cccc(NC(=S)NN=C2CCC(C(C)(C)C)CC2)c1 (configuration not stated)	-0.2	21.7	-0.3	1.7	20.0*	-4.4
CNC(=S)N/N=C/c1ccc(-c2ccc(C(=O)O)cc2)o1	2.3	-0.1	.	7.7	9.1	-0.8
Cn1cnnc1SCC(=O)Nc1sc2c(c1C(N)=O)CCC2	0.7	-10.0	7.7	35.9*	-1.0	-3.6
O=C(O)CCN1C(=O)/C(=C\c2cccc(Oc3ccccc3)c2)SC1=S	1.0	11.1	20.9*	1.6	6.7	-1.4
C/C(=N\N=C(/N)SC1CC(=O)N(c2ccc(Cl)cc2)C1=O)c1cccs1 (configuration not stated)	6.5	-2.9	.	36.3*	1.4	-2.4
Cc1cccc(OCC(=O)Nc2cc(C)on2)c1	-1.0	-4.5	33.6*	2.0	-3.0	0.5
COc1ccc(-c2n[nH]c3c2CN(C(=O)c2ccc(OC)c(OC)c2)CC3)cc1	1.9	11.0	0.1	-14.0	34.0*	-2.0
COc1ccc(-c2cc(=O)c3c(O)cc(O)cc3o2)cc1	-3.1	8.8	2.2	-0.4	7.2	-3.0
Cc1ccc(C(C(=O)NC(C)(C)C)N(CCCN2CCOCC2)C(=O)c2ccc(-c3ccccc3)[nH]2)o1 (configuration not stated)	-1.1	8.7	-2.0	0.6	2.8	-0.8
CCOC(=O)C1CCCN(C(=O)c2cc(S(=O)(=O)N3CCCCCC3)ccc2OC)C1 (configuration not stated)	-2.6	49.1*	-2.4	.	.	-8.2
O=C(O)C1OC(Oc2cc3oc(-c4ccccc4)cc(=O)c3c(O)c2O)C(O)C(O)C1O (configuration not stated)	-0.5	-4.8	6.2	36.9*	-0.2	-2.6
O=C(CSc1c[nH]c2ccccc12)NC1CCCC1	1.6	-7.3	5.8	-0.9	-3.7	2.3
O=S1(=O)c2ccccc2N=NN1Cc1ccc(Cl)c(Cl)c1	-1.0	22.2	.	35.0*	6.6	-7.4
Cc1ccccc1CS(=O)(=O)CCC(=O)NCCCN1CCN(c2ccccc2F)CC1	0.3	6.6	32.6*	3.3	-1.1	7.3
CC12CCC(=O)N1C(C(=O)Nc1ccccc1N1CCCC1)CS2 (configuration not stated)	.	.	-0.1	.	.	.
CC(=O)c1ccc(N2CCN(S(=O)(=O)c3ccc4c(c3)CC(=O)N4)CC2)cc1	-2.0	-4.4	0.7	-9.3	0.9	-0.2
N#Cc1cccc(NC(=O)CSc2ccc3c4c(cccc24)C(=O)c2ccccc2-3)c1	2.7	.	10.3	36.2*	8.7	6.7
c1ccc(C2=Nc3ccccc3SC2c2nc3ccccc3[nH]2)cc1 (configuration not stated)	-0.1	-15.0	.	13.4	4.0	27.9*
CCc1cc2c(nc1CC)CCN(CCC(C)=NO[C@@H](C)c1cc(-c3c(C)cc(C)cc3C)no1)C2	.	.	5.1	.	.	.
O=C(O)c1ccc2[nH]c3c(c2c1)CCCC3	.	-11.5	21.0*	.	.	.
O=C(Nc1ccccc1)Nc1cccc(C(F)(F)F)c1	5.1	3.2	3.4	-22.4	0.7	-3.5
CCCN(CC(=O)Nc1ccccc1OC)C(=O)c1cc(S(=O)(=O)NCc2ccccc2)ccc1C	-1.4	61.7*	1.9	-3.3	1.4	-2.6
SMILES	PP5 inh	Apaf-1 inh	UCH37 inh	GSTO1 counter	Fh CTSL1 inh	PAD4 FP inh
Cc1nn(-c2ccccc2)c(N2CCCC2)c1/C=C1\N=C(c2ccc(F)cc2)OC1=O	1.9	-7.9	7.0	-1.3	70.5*	0.0
CC(=O)OCCNc1cc(N2CCN(C)CC2)c2noc3c2c1C(=O)c1ccccc1-3	.	.	4.5	.	.	.
CC(=NNC(=O)c1ccc(Br)o1)c1cccc(NC(=O)c2ccc(C)o2)c1	.	.	5.4	.	.	.
Cc1c(NC(=S)NN=Cc2ccc(N(C)C)cc2)c(=O)n(-c2ccccc2)n1C	.	.	-72.9	.	.	.
CC(C)(C=O)C1=CC(=O)c2ccccc2C1=O	2.6	.	-59.2	48.7*	-2.3	-7.7
c1ccc2c(C3CCO3)cccc2c1 (configuration not stated)	1.1	2.9	-0.5	.	.	-0.2
COc1cc(C=NN2C(C)CCCC2C)cc(OC)c1O (configuration not stated)	.	.	-0.4	.	.	.
CCc1cc(Cn2nc(C(=O)O)cc2-c2ccccc2)on1	3.0	-0.3	22.1*	1.5	-0.9	-1.8
O=C(NC1CCCC1)c1ccc2nc[nH]c2c1	0.5	-8.0	1.5	3.3	-2.6	-4.5
Cc1ccsc1C=NNC(=O)Cc1cccn1C	.	.	4.6	.	.	.
CN(C)c1ccc(C=Nn2ncc3ccccc32)cc1	.	.	-71.7	.	.	.
CC1Cc2ccccc2N1C(=O)c1cnc2n(c1=O)CCS2 (configuration not stated)	3.8	2.2	0.3	3.0	66.2*	1.4
COc1ccc2c(c1O)-c1ccccc1CCN(C)C2	3.3	8.6	-0.4	-1.0	3.9	-1.1
CC(=O)N(C)c1ccc(NC(=S)Nc2cccc3ccccc23)cc1	-2.7	21.2	5.0	2.5	0.5	-7.8
Cc1ccccc1N(CC(=O)NN=Cc1ccc(F)cc1)C(=O)c1ccccc1	.	.	5.2	.	.	.
CN(N=Cc1cccs1)c1cc(=O)n(C)c(=O)[nH]1	.	.	20.8*	.	.	.
COc1ccccc1C=Nn1c(N)c(C(=O)NC2CCCCC2)c2nc3ccccc3nc21	.	.	-333.4	.	.	.
CC(C)CN1C=C2C(=O)C(C)(OC(=O)C3CCCC3)C(=O)C=C2C=C1c1ccsc1 (configuration not stated)	9.3	11.6	1.1	24.8	-0.9	-11.6
N#CC(C#N)=C(N)/C(C#N)=C/c1cc(O)c(O)c(O)c1	-0.7	8.5	.	64.4*	2.5	-4.9
CCCN(Cc1cc2cc(C)ccc2[nH]c1=O)C(=O)c1cccc([N+](=O)[O-])c1	3.5	4.3	2.6	8.6	18.6*	1.7
COc1cc2c3nnc(-c4ccc(F)cc4)c-3cn(Cc3cccc(F)c3)c2cc1OC	2.9	0.0	-5.0	4.4	63.0*	-0.9
CC(=O)CCc1ccc(OCC(O)CNC2CCCc3ccccc32)cc1 (configuration not stated)	-0.2	65.0*	-0.6	-6.7	5.3	2.4
O=C1C2CC=C(Cl)CC2C(=O)N1CCN1CCOCC1 (configuration not stated)	1.4	4.1	6.9	-5.3	-4.9	-3.3
OCCOCCn1c(C(CO)Nc2nc(-c3ccccc3Br)cs2)nc2ccccc21 (configuration not stated)	1.7	5.1	2.8	3.0	21.3*	0.2
COc1ccccc1C=NNC(=O)Cn1cnc([N+](=O)[O-])n1	.	.	3.0	.	.	.
Cc1cc(N2CCN(C)CC2)ccc1NC(=O)c1ccc(-c2ccc(Cl)cc2)o1	0.6	41.7*	8.1	10.9	1.8	-4.4
Cc1ccc(-n2ncc(C#N)c2N=CN2CCOCC2)cc1	.	.	5.2	.	.	.
